Columns and labels:
Human betaherpesvirus 5 [1] = assay: Antiviral activity against human cytomegalovirus AD169 infected in human HEL cells assessed as inhibition of virus-induced cytopathicity after 7 days post infection; format: functional, organism-based; settings: Human betaherpesvirus 5, AD169, HEL, 168 h
Summary of the method: (§1)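 Confluent HEL cell cultures in microtiter plates inoculated with 100 PFU CMV. After 2 h adsorption, residual virus removed and cells incubated with varying compound concentrations. Read once cytopathicity was complete in virus controls, usually 7 days post-infection.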

[2] = Cytotoxicity against human HEL cells assessed as microscopically detectable morphological alterations after 3 days; format: cell-based
Summary of the method: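 HEL cell cultures exposed to varying compound concentrations. Cells examined microscopically for changes in morphology. MCC = lowest concentration producing a detectable alteration of cell morphology.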

[3] = Cytotoxicity against human HEL cells assessed as reduction in cell growth after 3 days; format: cell-based
Summary of the method: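 HEL cell suspensions seeded into wells holding varying compound concentrations. Grown 3 days at 37 °C in humidified CO2 incubator. Viable cells counted with a Coulter Counter. CC50 = concentration lowering viable cell number by 50%.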

Human alphaherpesvirus 3 [4] = assay: Antiviral activity against Varicella zoster virus YS infected in human HEL cells assessed as inhibition of virus induced cytopathicity after 5 days; format: functional, organism-based; settings: Human alphaherpesvirus 3, YS, 120 h
Summary of the method: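 Confluent HEL cell cultures infected with 20 PFU/well VZV; after 2 h adsorption, residual virus removed and serial compound dilutions added. Incubated 5 days at 37 °C, 5% CO2, then fixed and stained. Plaques counted against untreated control. EC50 = concentration cutting plaque formation by 50%.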

Human alphaherpesvirus 3 [5] = assay: Antiviral activity against thymidine kinase deficient Varicella zoster virus 07/1 infected in human HEL cells assessed as inhibition of virus-induced cytopathicity after 5 days; format: functional, organism-based; settings: Human alphaherpesvirus 3, 07/1, HEL, 120 h
Summary of the method: (§2)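 Confluent HEL cell cultures infected with 20 PFU/well VZV; after 2 h adsorption, residual virus removed and serial compound dilutions added. Incubated 5 days at 37 °C, 5% CO2, then fixed and stained. Plaques counted against untreated control.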

Human alphaherpesvirus 3 [6] = assay: Antiviral activity against Varicella zoster virus OKA infected in human HEL cells assessed as inhibition of virus-induced cytopathicity after 5 days; format: functional, organism-based; settings: Human alphaherpesvirus 3, OKA, 120 h; summary of the method: as §2
Human betaherpesvirus 5 [7] = assay: Antiviral activity against human cytomegalovirus Davis infected in human HEL cells assessed as inhibition of virus-induced cytopathicity after 7 days post infection; format: functional, organism-based; settings: Human betaherpesvirus 5, Davis, 168 h
Summary of the method: as §1, with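 “post-infection. EC50 = concentration giving 50% reduction in plaque formation/cytopathicity.” for “post-infection.”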

Human alphaherpesvirus 3 [8] = assay: Ratio of compound EC50 to RA-5021 EC50 for Varicella zoster virus YS infected in human HEL cells assessed as inhibition of virus induced cytopathicity after 5 days; format: functional
Human alphaherpesvirus 3 [9] = assay: Ratio of compound EC50 to RA-5021 EC50 for Varicella zoster virus OKA infected in human HEL cells assessed as inhibition of virus induced cytopathicity after 5 days; format: functional
Human alphaherpesvirus 3 [10] = assay: Ratio of compound EC50 to Acyclovir EC50 for Varicella zoster virus YS infected in human HEL cells assessed as inhibition of virus induced cytopathicity after 5 days; format: functional
Human alphaherpesvirus 3 [11] = assay: Ratio of compound EC50 to Acyclovir EC50 for Varicella zoster virus OKA infected in human HEL cells assessed as inhibition of virus induced cytopathicity after 5 days; format: functional

Structure (SMILES)	EC50 (Human betaherpesvirus 5 [1]) [µM]	EC50 (Human alphaherpesvirus 3 [4]) [µM]	EC50 (Human alphaherpesvirus 3 [5]) [µM]	EC50 (Human alphaherpesvirus 3 [6]) [µM]	EC50 (Human betaherpesvirus 5 [7]) [µM]	MCC at 72 h [2] [µM]	CC50 at 72 h [3] [µM]	Ratio EC50 (Human alphaherpesvirus 3 [8])	Ratio EC50 (Human alphaherpesvirus 3 [9])	Ratio EC50 (Human alphaherpesvirus 3 [10])	Ratio EC50 (Human alphaherpesvirus 3 [11])
Nc1ccn(C[C@@H](CO)OCP(=O)(O)O)c(=O)n1 [CIDOFOVIR]	1.6	–	–	–	–	≥ 254	54	–	–	–	–
O=c1[nH]c(=O)n([C@H]2C[C@H](O)[C@@H](CO)O2)cc1/C=C/Br [BRIVUDINE]	–	0.026	157	–	–	> 1200	432	–	–	–	–
Nc1nc(O)c2ncn(CC3(CO)CC3CO)c2n1 (centres undefined)	100	0.3	25.8	0.13	44.7	> 100	> 100	–	–	7	14
O=c1c2ncn(CC3(CO)CC3CO)c2nc2[nH]c(-c3ccccc3)cn12 (centres undefined)	–	–	–	–	–	–	–	2	3	–	–
O=c1c2ncn(CC3(CO)CC3CO)c2nc2[nH]c(-c3ccc(Br)s3)cn12 (centres undefined)	> 100	0.87	> 100	0.93	76.5	> 100	> 100	2.9	7	–	–
Nc1nc2c(ncn2COCCO)c(=O)[nH]1 [ACYCLOVIR]	–	2	–	–	45	–	782	–	–	–	–
Nc1nc2c(ncn2COC(CO)CO)c(=O)[nH]1 [GANCICLOVIR]	12.6	1.1	2.5	0.59	–	> 1580	221	–	–	–	–

More lines, main results first:

EC50 (Human betaherpesvirus 5 [1]) [µM]	EC50 (Human alphaherpesvirus 3 [4]) [µM]	EC50 (Human alphaherpesvirus 3 [5]) [µM]	EC50 (Human alphaherpesvirus 3 [6]) [µM]	EC50 (Human betaherpesvirus 5 [7]) [µM]	Structure (SMILES)	MCC at 72 h [2] [µM]	CC50 at 72 h [3] [µM]	Ratio EC50 (Human alphaherpesvirus 3 [8])	Ratio EC50 (Human alphaherpesvirus 3 [9])	Ratio EC50 (Human alphaherpesvirus 3 [10])	Ratio EC50 (Human alphaherpesvirus 3 [11])
> 100	0.38	71.5	0.32	50.2	O=c1c2ncn(CC3(CO)CC3CO)c2nc2[nH]c(-c3cccs3)cn12 (centres undefined)	> 100	> 100	1.3	2.5	–	–
> 100	–	> 100	16.4	> 100	O=c1c2ncn(COCCO)c2nc2[nH]c(-c3ccco3)cn12	> 100	> 100	–	–	–	–
> 100	7.9	> 100	5.8	100	O=c1c2ncn(COCCO)c2nc2[nH]c(-c3cccs3)cn12	> 100	> 100	–	–	–	–
> 100	0.64	> 100	0.42	> 100	O=c1c2ncn(CC3(CO)CC3CO)c2nc2[nH]c(-c3ccco3)cn12 (cis isomer)	> 100	> 100	2.1	3.2	–	–
> 100	10	> 100	8.7	100	O=c1c2ncn(COCCO)c2nc2[nH]c(-c3ccc(Br)s3)cn12	> 100	> 100	–	–	–	–

Source: ChEMBL document CHEMBL1153001 (Eur J Med Chem, 2009)
